From ChEMBL document CHEMBL1926618, “Homosecoiridoids from the flower buds of Lonicera japonica” (2011)
Each block holds one molecule with its values, some of them ahead of it. Activity calls are given as the source filed them. The rule behind the calls is not given here.

Key:
[1] = Antiinflammatory activity in rat polymorphonuclear leukocytes assessed as inhibition of platelet-activating factor-induced glucuronidase release at 10 uM preincubated for 15 mins before challenge by spectrophotometry; assay type: functional
A549 = assay: Cytotoxicity against human A549 cells at 10 uM after 96 hrs by MTT assay; assay type: functional, cell-based
BGC-823 = assay: Cytotoxicity against human BGC823 cells at 10 uM after 96 hrs by MTT assay; assay type: functional, cell-based
MCF7 = assay: Cytotoxicity against human MCF7 cells at 10 uM after 96 hrs by MTT assay; assay type: functional, cell-based
Bel-7402 = assay: Cytotoxicity against human Bel7402 cells at 10 uM after 96 hrs by MTT assay; assay type: functional, cell-based
KETR3 = assay: Cytotoxicity against human Ketr3 cells at 10 uM after 96 hrs by MTT assay; assay type: functional, cell-based
HCT-8 = assay: Cytotoxicity against human HCT8 cells at 10 uM after 96 hrs by MTT assay; assay type: functional, cell-based
PC-12 = assay: Neuroprotective activity against glutamate-induced neurotoxicity in rat PC12 cells at 10 uM preincubated for 24 hrs prior challenge measured after 24 hrs by MTT assay; assay type: functional, cell-based
Liver microsomes = assay: Antioxidant activity against Fe2+-cystine induced lipid peroxidation in rat liver microsomes at 10 uM; assay type: functional; settings: Microsome
[2] = target: T1, Tyrosine-protein phosphatase non-receptor type 1 (Homo sapiens) (UniProt P18031); assay: Inhibition of GST-tagged human PTP1B PTPase activity using p-NPP as substrate at 10 uM after 10 mins by spectrophotometry
T1 sequence (whole entry): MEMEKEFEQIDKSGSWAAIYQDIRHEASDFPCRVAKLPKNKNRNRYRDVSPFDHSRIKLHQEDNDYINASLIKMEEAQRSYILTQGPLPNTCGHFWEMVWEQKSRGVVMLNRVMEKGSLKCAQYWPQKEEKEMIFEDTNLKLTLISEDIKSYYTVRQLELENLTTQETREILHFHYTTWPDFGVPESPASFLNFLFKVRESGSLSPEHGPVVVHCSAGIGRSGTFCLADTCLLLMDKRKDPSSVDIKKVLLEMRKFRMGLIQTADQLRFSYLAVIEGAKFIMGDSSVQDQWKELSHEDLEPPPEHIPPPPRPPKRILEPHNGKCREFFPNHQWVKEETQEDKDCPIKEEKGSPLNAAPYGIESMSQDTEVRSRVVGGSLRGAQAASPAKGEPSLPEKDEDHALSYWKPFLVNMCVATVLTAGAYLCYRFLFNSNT

[3] = test system: Human immunodeficiency virus 1; assay: Antiviral activity against HIV1 infected in 293T cells at 10 uM pretreated for 15 mins prior infection measured after 48 hrs by luciferase reporter gene assay; assay type: functional, organism-based
[4] = target: Signal transducer and activator of transcription 3 (Homo sapiens) (UniProt P40763); assay: Inhibition of STAT-3 activity in HELF cells at 10 uM; assay type: cell-based
Summary of the method: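 HELF cells grown in DMEM with 10% FCS under humidified 5% CO2, transfected with pSTAT-3-TA-luc firefly luciferase reporter plasmid by lipofectamine 2000. After 24 h, treated in 5% FBS with compound or DMSO for 24 h. Luciferase activity read in cell lysates by luminometer; activity expressed relative to DMSO-treated transfected cells set at 100%.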

Signal transducer and activator of transcription 3 (Homo sapiens), sequence (P40763 whole entry): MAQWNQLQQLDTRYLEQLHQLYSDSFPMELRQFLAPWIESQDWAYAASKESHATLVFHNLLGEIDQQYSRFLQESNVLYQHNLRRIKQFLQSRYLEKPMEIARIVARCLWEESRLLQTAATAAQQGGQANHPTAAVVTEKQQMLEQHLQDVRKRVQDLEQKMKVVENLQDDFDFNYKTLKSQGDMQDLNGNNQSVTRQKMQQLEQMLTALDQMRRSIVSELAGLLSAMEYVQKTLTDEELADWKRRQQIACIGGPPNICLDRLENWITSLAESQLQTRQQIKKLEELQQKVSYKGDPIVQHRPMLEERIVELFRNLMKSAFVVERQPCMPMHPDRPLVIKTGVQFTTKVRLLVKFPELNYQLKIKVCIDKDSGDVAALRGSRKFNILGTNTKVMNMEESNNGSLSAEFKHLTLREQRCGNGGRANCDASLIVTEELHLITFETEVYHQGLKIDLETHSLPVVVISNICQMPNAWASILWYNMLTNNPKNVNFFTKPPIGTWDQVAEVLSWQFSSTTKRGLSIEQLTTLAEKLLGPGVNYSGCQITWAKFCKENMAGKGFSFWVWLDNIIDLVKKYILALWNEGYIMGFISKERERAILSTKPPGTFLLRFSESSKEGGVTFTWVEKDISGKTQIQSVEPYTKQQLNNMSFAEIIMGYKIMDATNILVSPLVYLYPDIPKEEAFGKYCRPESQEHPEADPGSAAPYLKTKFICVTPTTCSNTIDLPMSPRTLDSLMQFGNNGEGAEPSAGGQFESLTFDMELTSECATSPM

Structure (SMILES): C[C@@H]1C(=O)O[C@H]2[C@H](O)[C@@]34[C@H]5C[C@@H](C(C)(C)C)[C@]36[C@@H](OC(=O)[C@@H]6O)O[C@@]4(C(=O)O5)[C@@]12O [GINKOLIDE B]
inhibition at 10 µM [1]: 84.3%

Structure (SMILES): C=C[C@H]1[C@H](O[C@@H]2O[C@H](CO)[C@@H](O)[C@H](O)[C@H]2O)OC=C(C(=O)O)[C@H]1C[C@H]1OC(=O)C(O)=C1c1ccccc1 [LONIPHENYRUVIRIDOSIDE D]
inhibition [4]: 48.8%
inhibition at 10 µM [1]: < 30%
Activity (A549): inactive
Activity (BGC-823): inactive
Activity (MCF7): inactive
Activity (Bel-7402): inactive
Activity (KETR3): inactive
Activity (HCT-8): inactive
Activity (PC-12): inactive
Activity (Liver microsomes): inactive
inhibition [2]: inactive
Activity [3]: inactive

Structure (SMILES): C=C[C@H]1[C@H](O[C@@H]2O[C@H](CO)[C@@H](O)[C@H](O)[C@H]2O)OC=C(C(=O)OC)[C@H]1/C=C/c1ccc[n+](CCO)c1 [LONIJAPOSIDE J]
inhibition at 10 µM [1]: < 30%
Activity (A549): inactive
Activity (BGC-823): inactive
Activity (MCF7): inactive
Activity (Bel-7402): inactive
Activity (KETR3): inactive
Activity (HCT-8): inactive
Activity (PC-12): inactive
Activity (Liver microsomes): inactive
inhibition [2]: inactive
Activity [3]: inactive

Structure (SMILES): C=C[C@H]1[C@H](O[C@@H]2O[C@H](CO)[C@@H](O)[C@H](O)[C@H]2O)OC=C(C(=O)[O-])[C@H]1/C=C/c1ccc[n+](CCO)c1 [LONIJAPOSIDE I]
inhibition at 10 µM [1]: 72.1%
Activity (A549): inactive
Activity (BGC-823): inactive
Activity (MCF7): inactive
Activity (Bel-7402): inactive
Activity (KETR3): inactive
Activity (HCT-8): inactive
Activity (PC-12): inactive
Activity (Liver microsomes): inactive
inhibition [2]: inactive
Activity [3]: inactive

Structure (SMILES): C=C[C@H]1[C@H](O[C@@H]2O[C@H](CO)[C@@H](O)[C@H](O)[C@H]2O)OC=C(C(=O)[O-])[C@H]1/C=C/c1ccc[n+](CC(=O)O)c1 [LONIJAPOSIDE K]
inhibition at 10 µM [1]: 54.6%
Activity (A549): inactive
Activity (BGC-823): inactive
Activity (MCF7): inactive
Activity (Bel-7402): inactive
Activity (KETR3): inactive
Activity (HCT-8): inactive
Activity (PC-12): inactive
Activity (Liver microsomes): inactive
inhibition [2]: inactive
Activity [3]: inactive

Continued, in another order:

inhibition [2]: inactive
Structure (SMILES): C=C[C@H]1[C@H](O[C@@H]2O[C@H](CO)[C@@H](O)[C@H](O)[C@H]2O)OC=C(C(=O)[O-])[C@H]1/C=C/c1ccc[n+](CCCC(=O)O)c1 [LONIJAPOSIDE M]
inhibition at 10 µM [1]: < 30%
Activity (A549): inactive
Activity (BGC-823): inactive
Activity (MCF7): inactive
Activity (Bel-7402): inactive
Activity (KETR3): inactive
Activity (HCT-8): inactive
Activity (PC-12): inactive
Activity (Liver microsomes): inactive
Activity [3]: inactive

inhibition [2]: inactive
Structure (SMILES): C=C[C@H]1[C@H](O[C@@H]2O[C@H](CO)[C@@H](O)[C@H](O)[C@H]2O)OC=C(C(=O)OC)[C@H]1/C=C/c1cc(C(=O)[O-])c[n+](C)c1 [LONIJAPOSIDE G]
inhibition at 10 µM [1]: < 30%
Activity (A549): inactive
Activity (BGC-823): inactive
Activity (MCF7): inactive
Activity (Bel-7402): inactive
Activity (KETR3): inactive
Activity (HCT-8): inactive
Activity (PC-12): inactive
Activity (Liver microsomes): inactive
Activity [3]: inactive

inhibition [2]: inactive
Structure (SMILES): C=C[C@H]1[C@H](O[C@@H]2O[C@H](CO)[C@@H](O)[C@H](O)[C@H]2O)OC=C(C(=O)O)[C@H]1/C=C/c1cc(C(=O)[O-])c[n+](CC)c1 [LONIJAPOSIDE F]
inhibition at 10 µM [1]: 87.6%
Activity (A549): inactive
Activity (BGC-823): inactive
Activity (MCF7): inactive
Activity (Bel-7402): inactive
Activity (KETR3): inactive
Activity (HCT-8): inactive
Activity (PC-12): inactive
Activity (Liver microsomes): inactive
Activity [3]: inactive

inhibition [2]: inactive
Structure (SMILES): C=C[C@H]1[C@H](O[C@@H]2O[C@H](CO)[C@@H](O)[C@H](O)[C@H]2O)OC=C(C(=O)OC)[C@H]1/C=C/c1ccc[n+](CCCC(=O)[O-])c1 [LONIJAPOSIDE N]
inhibition at 10 µM [1]: < 30%
Activity (A549): inactive
Activity (BGC-823): inactive
Activity (MCF7): inactive
Activity (Bel-7402): inactive
Activity (KETR3): inactive
Activity (HCT-8): inactive
Activity (PC-12): inactive
Activity (Liver microsomes): inactive
Activity [3]: inactive

inhibition [2]: inactive
Structure (SMILES): C=C[C@H]1[C@H](O[C@@H]2O[C@H](CO)[C@@H](O)[C@H](O)[C@H]2O)OC=C(C(=O)O)[C@H]1/C=C/c1cc(C(=O)[O-])c[n+](CCCC(=O)O)c1 [DEMETHYL LONIJAPOSIDE A]
inhibition at 10 µM [1]: < 30%
Activity (A549): inactive
Activity (BGC-823): inactive
Activity (MCF7): inactive
Activity (Bel-7402): inactive
Activity (KETR3): inactive
Activity (HCT-8): inactive
Activity (PC-12): inactive
Activity (Liver microsomes): inactive
Activity [3]: inactive

inhibition [2]: inactive
Structure (SMILES): C=C[C@H]1[C@H](O[C@@H]2O[C@H](CO)[C@@H](O)[C@H](O)[C@H]2O)OC=C(C(=O)OC)[C@H]1/C=C/c1cc(C(=O)[O-])c[n+](CC)c1 [LONIJAPOSIDE E]
inhibition at 10 µM [1]: < 30%
Activity (A549): inactive
Activity (BGC-823): inactive
Activity (MCF7): inactive
Activity (Bel-7402): inactive
Activity (KETR3): inactive
Activity (HCT-8): inactive
Activity (PC-12): inactive
Activity (Liver microsomes): inactive
Activity [3]: inactive

inhibition [2]: inactive
Structure (SMILES): C=C[C@@H]1/C(=C\Cc2cc(C(=O)[O-])c[n+](CCCC(=O)O)c2)C(C(=O)OC)=CO[C@H]1O[C@@H]1O[C@H](CO)[C@@H](O)[C@H](O)[C@H]1O [LONIJAPOSIDE H]
inhibition at 10 µM [1]: 68.6%
Activity (A549): inactive
Activity (BGC-823): inactive
Activity (MCF7): inactive
Activity (Bel-7402): inactive
Activity (KETR3): inactive
Activity (HCT-8): inactive
Activity (PC-12): inactive
Activity (Liver microsomes): inactive
Activity [3]: inactive

inhibition [2]: inactive
Structure (SMILES): C=C[C@H]1[C@H](O[C@@H]2O[C@H](CO)[C@@H](O)[C@H](O)[C@H]2O)OC=C(C(=O)[O-])[C@H]1/C=C/c1ccc[n+](CCC(=O)O)c1 [LONIJAPOSIDE L]
inhibition at 10 µM [1]: < 30%
Activity (A549): inactive
Activity (BGC-823): inactive
Activity (MCF7): inactive
Activity (Bel-7402): inactive
Activity (KETR3): inactive
Activity (HCT-8): inactive
Activity (PC-12): inactive
Activity (Liver microsomes): inactive
Activity [3]: inactive
